Assay results: PubChem BioAssay
Calls of active or inactive are those of the source. Rule as the data show it, unless noted: active = inhibition above about 30%; inactive = the rest.

Columns and labels:
[1] = reduced viability of SK-BR-3 breast cancer cells – cell-based, 24 h, human, pilot screen (AID 572;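 active = viability at or below 10% of carrier control in both of two separate runs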;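 also: compound exposure lasted between 18 and 24 h rather than exactly 24 h; 100% = carrier-treated control wells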); conditions: SK-BR-3 viability, CellTiter-Glo luminescence, at 10 µM, stronger effect = lower value
[2] = HUVEC growth inhibition – cell-based, human, primary screen (AID 575;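 active = viability at or below 30% in both replicate assays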;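 also: 100% = median of untreated cell wells with 0.1% DMSO on each plate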); conditions: HUVEC proliferation, CellTiter-Glo luminescence, 72 h; at 10 µM; stronger effect = lower value
Procedure, shortened: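 Assay system: primary human umbilical vein endothelial cells / Buffer or medium: endothelial basal medium with 2% FBS plus growth supplements / Compound dosing: one dose, 10 µM final, 0.1% DMSO / Timing: 72 h treatment at 37 °C / Signal: CTG luminescence / Benchmarks: 32 DMSO-only cell-control wells (high), 32 MePR drug-control wells (low) per plate / Plate: collagen-coated 384-well format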

[3] = H69AR cell proliferation blockers – human, duplicate replicates, primary screen (AID 580;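 active = viability at or under a set limit in both replicates, limit being median viability minus 3 SD, cut at about 48% in these data, passing the limit was not always enough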;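 also: 100% = mean luminescence of untreated wells and 0% = no signal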); conditions: H69AR lung tumor cells viability, ATP luminescence, 72 h; at 10 µM; stronger effect = lower value
[4] = MRP1 drug-resistance reversers in H69AR cells – cell-based, doxorubicin co-treatment, pilot screen (AID 601;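 active = viability loss from added drug above about 55%, and viability with drug at most 40%, in both replicates, limit read from the data, passing the limit was not always enough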); conditions: CellTiter-Glo, 72 h, at 10 µM; for differential viability (reversal): stronger effect = higher value
[5] = yeast transport mutant growth inhibition pilot in 384-well plates, post-Golgi transport modulator project (AID 636; in the data active = inhibition above about 31%); conditions: absorbance 615 nm, about 18 h, stronger effect = higher value
[6] = growth suppression of yeast trafficking mutant, preliminary HTS, modulators of trafficking downstream of Golgi apparatus project, 1536-format plate, OD 615 nm (AID 637); conditions: yeast transport mutant growth, absorbance 615 nm, 18 h; stronger effect = higher value
[7] = H69AR cells + 2 uM doxorubicin, measured here: viability with 2 uM doxorubicin, stronger effect = lower value
[8] = H69AR cells, compound alone cytotoxicity

| SMILES | viability [1] | viability [2] | viability [3] | differential viability (reversal) ([4]; H69AR cells + 2 uM doxorubicin) | viability [4, 7] [%] | viability [4, 8] [%] | inhibition [5] | inhibition [6] |
| --- | --- | --- | --- | --- | --- | --- | --- | --- |
| Cc1cc(N2C(=O)CC(N3CCN(c4ccc(C(=O)c5cccs5)cc4)CC3)C2=O)no1 (stereo not given) | 96% (inactive) | 87.4% (inactive) | 87.6% (inactive) | -4.99% (inactive) | 92.6 | 87.6 | -3.42% (inactive) | 13.6% (inactive) |
| COc1ccc(Nc2nc(-c3sc(N)nc3C)cs2)cc1 | 93% (inactive) | 92.9% (inactive) | 80.2% (inactive) | -5.13% (inactive) | 85.3 | 80.2 | -8.24% (inactive) | 0.73% (inactive) |
| COc1ccccc1NC(=O)N(Cc1ccco1)Cc1cc2cccc(C)c2[nH]c1=O | 90% (inactive) | 70.9% (inactive) | 75.8% (inactive) | 1.06% (inactive) | 74.7 | 75.8 | -8.27% (inactive) | -1.45% (inactive) |
| CSc1ncc(Cl)c(C(=O)Nc2ccc(S(=O)(=O)N3CCOCC3)cc2)n1 | 85% (inactive) | 97% (inactive) | 101% (inactive) | 9.55% (inactive) | 91.8 | 101 | -7.67% (inactive) | 0.36% (inactive) |
| CC(C)c1cc(C(=O)Nc2cccnc2)no1 | 110% (inactive) | 105% (inactive) | 97.3% (inactive) | -0.865% (inactive) | 98.2 | 97.3 | -7.73% (inactive) | -0.18% (inactive) |
| CCn1nnnc1SCC(=O)N1c2ccccc2CCc2ccccc21 | 86% (inactive) | 99.1% (inactive) | 86.7% (inactive) | -5.9% (inactive) | 92.6 | 86.7 | -9.07% (inactive) | -0.18% (inactive) |
| CC(C)OC(=O)c1ccc(NC(=O)C2C3CC4OC(=O)C2C4C3)cc1 (stereo not given) | 104% (inactive) | 91.8% (inactive) | 95.6% (inactive) | 7.04% (inactive) | 88.5 | 95.6 | -1.49% (inactive) | -4.91% (inactive) |
| CC(=O)c1ccc(-n2nnnc2SCC(=O)N2CCc3ccccc3C2)cc1 | 94% (inactive) | 106% (inactive) | 88.9% (inactive) | -12.1% (inactive) | 101 | 88.9 | -6.3% (inactive) | -14.7% (inactive) |
| CCOC(=O)c1ccc(N(CC(=O)NC2CCCC2)C(=O)CNC(=O)c2ccco2)cc1 | 90% (inactive) | 95.4% (inactive) | 93.9% (inactive) | 1.51% (inactive) | 92.4 | 93.9 | 0.13% (inactive) | -2.46% (inactive) |
| CC1CNCCN1S(=O)(=O)c1cccc2cnccc12 (stereo not given) | 100% (inactive) | 84.4% (inactive) | 102% (inactive) | 5.87% (inactive) | 96.2 | 102 | 1.3% (inactive) | -1.83% (inactive) |
| CCCC(=O)Nc1c2c(nn1-c1ccc(OC)cc1)CS(=O)C2 (stereo not given) | 103% (inactive) | 109% (inactive) | 102% (inactive) | 9.39% (inactive) | 92.8 | 102 | -2.73% (inactive) | 6.07% (inactive) |
| Cc1nnc(NC(=O)C2CCCO2)s1 (stereo not given) | 90% (inactive) | 105% (inactive) | 96.4% (inactive) | -10.5% (inactive) | 107 | 96.4 | -2.47% (inactive) | -0.91% (inactive) |
| COc1ccc(S(=O)(=O)Nc2cc(C)on2)cc1OC | 80% (inactive) | 97.1% (inactive) | 105% (inactive) | 1.57% (inactive) | 104 | 105 | -1.1% (inactive) | -5.81% (inactive) |
| Cc1ccccc1Nc1cc2ccccc2c(=O)[nH]1 | 95.5% (inactive) | 63.8% (inactive) | 102% (inactive) | 2.71% (inactive) | 99.5 | 102 | 4.61% (inactive) | 17.8% (inactive) |
| CC(=O)OCC1=C(C(=O)O)N2C(=O)[C@@H](NC(=O)Cc3cccs3)[C@H]2SC1 | 141% (inactive) | 94.8% (inactive) | 94.2% (inactive) | 3.98% (inactive) | 90.2 | 94.2 | -4.81% (inactive) | 8.5% (inactive) |
